Data published in ChEMBL document CHEMBL4033800, “Further Developments of the Phenyl-Pyrrolyl Pentane Series of Nonsteroidal Vitamin D Receptor Modulators as Anticancer Agents” (J Med Chem, 2018).
Calls of active or inactive are those of the source. No cut-off for these calls is given here.

What was measured:
[1] = tested on: MCF7; experiment: Induction of cell cycle arrest in human MCF7 cells assessed as accumulation at G2/M phase at 1 uM after 24 hrs by propidium iodide-staining based flow cytometry (reference value: 12.41%); type: functional
[2] = tested on: MCF7; experiment: Antitumor activity against human MCF7 cells xenografted in BALB/c nude mouse assessed as reduction in tumor cell proliferation at 10 mg/kg, ip administered every other day by Ki-67 staining based microscopic analysis; type: functional, organism-based
In short: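 MCF7 orthotopic tumors from nude mice given 10 mg/kg i.p. were sectioned and immunostained for Ki-67. Ki-67-positive area was scored as a percentage of total nuclear area per field (n=10 fields, 400×) and normalized to the calcitriol group.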

[3] = Drug uptake in human MCF7 cells at 1 uM after 10 mins by HPLC analysis; type: ADME, cell-based; settings: mcf7, 10 min
In short: (§1)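 MCF7 cells were given 1 µM compound in medium with 10% FBS for 10 or 30 min. Cells and medium were extracted separately with chloroform/methanol (3:1, v/v) and analysed by HPLC. Mean ± SEM, n = 3.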

[4] = AUC in Sprague-Dawley rat at 5 mg/kg, iv measured up to 48 hrs post administration by HPLC analysis; type: ADME, organism-based; parameters: dose 5 mg/kg, time < 48 hr, route intravenous; settings: in vivo
In short: (§2)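 Male Sprague-Dawley rats (180−220 g), 4 per group, dosed at 5 mg/kg i.v., 20 mg/kg i.p. or 20 mg/kg p.o. Parameters given as mean ± SD (n = 4).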

[5] = tested on: HepG2; experiment: Induction of cell cycle arrest in human HepG2 cells at 1 uM after 24 hrs by propidium iodide-staining based flow cytometry; type: functional
[6] = tested on: HepG2; experiment: Antiproliferative activity against human HepG2 cells after 48 hrs by MTT assay; type: functional, cell-based; settings: HepG2, 48 h
[7] = tested on: MCF7; experiment: Antiproliferative activity against human MCF7 cells after 48 hrs by MTT assay; type: functional, cell-based; settings: MCF7, 48 h
[8] = tested on: MCF7; experiment: Induction of apoptosis in human MCF7 cells assessed as upregulation of Bak mRNA levels at 1 uM after 24 hrs by RT-qPCR analysis; type: functional, cell-based
[9] = tested on: MCF7; experiment: Induction of apoptosis in human MCF7 cells assessed as early apoptotic cells at 1 uM after 24 hrs by Annexin V-FITC/propidium iodide-staining based flow cytometry (reference value: 1.74%); type: functional
[10] = tested on: MCF7; experiment: Induction of apoptosis in human MCF7 cells assessed as viable cells at 1 uM after 24 hrs by Annexin V-FITC/propidium iodide-staining based flow cytometry (reference value: 98.2%); type: functional; settings: MCF7, 24 h, read-out: Activity
[11] = Drug uptake in human MCF7 cells at 1 uM after 30 mins by HPLC analysis; type: ADME, cell-based; settings: mcf7, 0.5 h; in short: as §1
[12] = tested on: MCF7; experiment: Induction of cell cycle arrest in human MCF7 cells assessed as upregulation of p21 expression at 1 uM after 24 hrs by Western blot analysis; type: functional, cell-based
In short: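 p21 and p27 protein levels were measured by Western blot in MCF7 cells treated at 1 µM for 24 h.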

[13] = tested on: Mus musculus; experiment: Toxicity in BALB/c nude mouse xenografted with human MCF7 cells assessed as change in body weight at 10 mg/kg, ip administered every other day relative to control; type: organism-based; settings: in vivo
In short: (§3)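 MCF7 cells transplanted orthotopically into the breast of athymic nude mice. Dosing at 10 mg/kg i.p. in vehicle of polyoxyethylated castor oil/ethanol/saline 1:1:18, with vehicle and saline control groups. Body weight, tumor volume and serum calcium followed.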

[14] = tested on: MCF7; experiment: Induction of cell cycle arrest in human MCF7 cells assessed as accumulation at G0/G1 phase at 1 uM after 24 hrs by propidium iodide-staining based flow cytometry (reference value: 56.03%); type: functional
[15] = tested on: PC-3; experiment: Antiproliferative activity against human PC3 cells after 48 hrs by MTT assay; type: functional, cell-based; settings: PC-3, 48 h
[16] = tested on: MCF7; experiment: Antitumor activity against human MCF7 cells xenografted in BALB/c nude mouse assessed as tumor growth inhibition at 10 mg/kg, ip administered every other day; type: functional, organism-based; in short: as §3
[17] = Clearance in Sprague-Dawley rat at 5 mg/kg, iv measured up to 48 hrs post administration by HPLC analysis; type: ADME, organism-based; settings: in vivo; in short: as §2
[18] = tested on: MCF7; experiment: Induction of cell cycle arrest in human MCF7 cells assessed as upregulation of p21 mRNA levels at 1 uM after 24 hrs by RT-qPCR analysis; type: functional, cell-based
In short: (§4)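 p21 and p27 mRNA levels were measured by real-time quantitative PCR in MCF7 cells treated at 1 µM for 24 h.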

[19] = tested on: Mus musculus; experiment: Toxicity in BALB/c nude mouse xenografted with human MCF7 cells assessed increase in serum calcium levels at 10 mg/kg, ip administered every other day relative to control; type: organism-based; settings: in vivo; in short: as §3
[20] = tested on: MCF7; experiment: Induction of apoptosis in human MCF7 cells assessed as necrotic cells at 1 uM after 24 hrs by Annexin V-FITC/propidium iodide-staining based flow cytometry (reference value: 0.031%); type: functional
[21] = molecular target: T1, Vitamin D3 receptor (Homo sapiens, UniProt P11473); experiment: Displacement of fluormone VDR red from human full length VDR after 4 hrs by fluorescence polarization assay
T1 sequence (P11473 whole entry): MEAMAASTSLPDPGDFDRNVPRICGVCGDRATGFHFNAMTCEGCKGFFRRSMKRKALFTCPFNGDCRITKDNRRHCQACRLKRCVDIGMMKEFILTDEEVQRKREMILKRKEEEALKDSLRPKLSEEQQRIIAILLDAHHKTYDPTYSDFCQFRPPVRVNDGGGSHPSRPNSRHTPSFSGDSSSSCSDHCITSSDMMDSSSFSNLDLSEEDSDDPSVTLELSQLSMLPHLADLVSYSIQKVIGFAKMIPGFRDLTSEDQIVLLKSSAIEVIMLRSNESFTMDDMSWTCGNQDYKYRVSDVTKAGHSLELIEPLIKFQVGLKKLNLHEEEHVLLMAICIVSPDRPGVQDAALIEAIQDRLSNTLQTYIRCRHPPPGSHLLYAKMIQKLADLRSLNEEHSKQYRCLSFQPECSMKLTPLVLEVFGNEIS

[22] = Half life in Sprague-Dawley rat at 20 mg/kg, po by HPLC analysis; type: ADME, organism-based; settings: in vivo; in short: as §2
[23] = tested on: MCF7; experiment: Induction of cell cycle arrest in human MCF7 cells assessed as upregulation of p27 mRNA levels at 1 uM after 24 hrs by RT-qPCR analysis; type: functional, cell-based; in short: as §4
[24] = Clearance in Sprague-Dawley rat at 20 mg/kg, ip by HPLC analysis; type: ADME, organism-based; settings: in vivo; in short: as §2
[25] = tested on: MCF7; experiment: Induction of apoptosis in human MCF7 cells assessed as late apoptotic cells at 1 uM after 24 hrs by Annexin V-FITC/propidium iodide-staining based flow cytometry (reference value: 0.062%); type: functional
[26] = AUC in Sprague-Dawley rat at 20 mg/kg, po measured up to 48 hrs post administration by HPLC analysis; type: ADME, organism-based; parameters: time < 48 hr, dose 20 mg/kg, route oral; settings: in vivo; in short: as §2
[27] = Half life in Sprague-Dawley rat at 20 mg/kg, ip by HPLC analysis; type: ADME, organism-based; settings: in vivo; in short: as §2
[28] = MRT in Sprague-Dawley rat at 20 mg/kg, po by HPLC analysis; type: ADME, organism-based; settings: in vivo; in short: as §2
[29] = molecular target: T2, Vitamin D3 receptor (Homo sapiens) (UniProt P11473); experiment: Transactivation of human GAL4-fused VRD expressed in HEK293 cells co-transfected with human RXRalpha/VDRE after 24 hrs by dual luciferase reporter gene assay; type: cell-based
T2 sequence (whole entry): T1 sequence (P11473 whole entry)

[30] = MRT in Sprague-Dawley rat at 5 mg/kg, iv by HPLC analysis; type: ADME, organism-based; settings: in vivo; in short: as §2

| Compound | Activity [1] | Activity [2] | Drug uptake [3] | AUC at 48 h [4] | Activity [5] | IC50 [6] | IC50 [7] | Activity [8] | Activity [9] | viability at 1 µM [10] | Drug uptake [11] | Activity [12] | Activity [13] | Activity [14] | IC50 [15] | TGI [16] | clearance [17] | Activity [18] | Activity [19] | Activity [20] | other results |
| --- | --- | --- | --- | --- | --- | --- | --- | --- | --- | --- | --- | --- | --- | --- | --- | --- | --- | --- | --- | --- | --- |
| CCn1c(C(=O)NCCCN2CCOCC2)ccc1C(CC)(CC)c1ccc(OCCC(O)(CC)CC)c(C)c1 | 6.96% | Active | 37.9% | 10400 ng·h/mL | Active | 1760 nM | 260 nM | Active | 9.72% | 87.3% | 38.2% | Active | Non-Toxic | 70.41% | 1570 nM | Active | 8.17 mL/min | Active | Non-Toxic | 0.2% | IC50 [21]: 406 nM; half-life [22]: 11.3 h; Activity [23]: Active; CL/F [24]: 13 mL/min; Activity [25]: 2.83%; AUC at 48 h [26]: 15300 ng·h/mL; half-life [27]: 11.7 h; MRT [28]: 15.9 h; Activity [29]: Dose-dependent effect; MRT [30]: 7.55 h |
| CCN(CC)CCCNC(=O)c1ccc(C(CC)(CC)c2ccc(OCCC(O)(CC)CC)c(C)c2)n1CC | 4.72% | Active | Active | 25200 ng·h/mL | Active | 150 nM | 57 nM | Active | 9.59% | 85.7% | Active | Active | Non-Toxic | 70.15% | 40 nM | Active | 3.5 mL/min | Active | Non-Toxic | 0.23% | IC50 [21]: 296 nM; half-life [22]: 6.82 h; Activity [23]: Active; CL/F [24]: 11.3 mL/min; Activity [25]: 4.49%; AUC at 48 h [26]: 21500 ng·h/mL; half-life [27]: 6.21 h; MRT [28]: 11 h; Activity [29]: Dose-dependent effect; MRT [30]: 3.85 h |
